# T cruzi HTS: inhibitors of intracellular Trypanosoma cruzi, primary screen, cell-based, plate reader, single point, set 2. activity score (inhibition), % at 5.01 µM. intracellular Trypanosoma cruzi in host cells. 22,000 tested, 4.9% active; in the data active = activity score above about 55%; inconclusive = no clear call, values can overlap the other calls;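 also: parasites and compound incubated about four days before reading; 0% = median of neutral control wells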
# INS-1E ATP HTS: protection of INS-1E cells from cytokine death, primary screen, ATP luminescence, single point; INS-1E cytokine-induced death, 48 h; normalised: neutral wells 0, positive control 100; protection from cytokine-induced ATP loss, % at 10 µM; 20,000 tested, 0.1% active; AID 488910, 2010;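 active = mean replicate protection from cytokine-induced ATP loss at least 50% and at least 75% of replicates each reaching 50%; inconclusive = meets only one of the two criteria, mean or replicate share; inactive = fails both the mean and replicate share criteria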
#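 Assay system: INS-1E rat cells / Quantity: 8000 cells per well / Medium: RPMI without phenol red, 5% FBS / Probe or stimulus: three-cytokine cocktail (IFN-γ, TNF-α, IL-1β) / Dosing: one compound concentration, pin transfer / Timing: 48 h co-treatment, 10 min post-lysis read / Technique: CellTiter-Glo luminescence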
# A1 apoptosis 2: A1 inhibitors via caspase activation, primary screen, cell-based, luminescence, HTS, two replicates; AID 2465, 2010; caspase activation, % (test concentration not listed); MEF A1-2A-BIM cells, caspase-Glo luminescence, 3 h; percent of clofoctol response, DMSO zero; 24,000 tested, under 10 active; in the data active = caspase activation above about 5.9%; inconclusive = no clear call, values can overlap the other calls; inactive = below about 2.2%
#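 Material: A1-2A-BIM-expressing MEF cells. Buffer or medium: RPMI-1640 plus 10% FBS. Incubation: cells settled overnight, compound exposure 3 h at 37 °C, 5% CO2. Signal: Caspase-Glo 3/7 luminescence, 1 h at room temperature.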
# Active calls of the source: *; u = inconclusive; x = not tested or not shown. Only a selection was taken, and hits are over-represented in it overall.
SMILES,T cruzi HTS,INS-1E ATP HTS,A1 apoptosis 2
C[C@H]1CN([C@@H](C)CO)C(=O)c2cccc(NC(=O)c3ccncc3)c2O[C@@H]1CN(C)Cc1ccc(C(F)(F)F)cc1,78.0*,16.6,-0.1
Cc1ccc(S(=O)(=O)Nc2ccc3c(c2)CC(=O)N([C@@H](C)CO)C[C@H](C)[C@@H](CN(C)Cc2ccc(C(F)(F)F)cc2)O3)cc1,62.4*,0.0,x
COC(=O)CCCCCCC(=O)N/N=C/c1ccc2c(c1)CCO2,-5.2,-3.4,x
C[C@H](CO)N1C[C@H](C)[C@@H](CN(C)Cc2ccc(-c3ccccc3)cc2)Oc2ccc(NC(=O)Nc3ccc(F)cc3)cc2C1=O,10.2,-6.8,-1.4
C[C@H]1CN([C@@H](C)CO)C(=O)c2cccc(NC(=O)c3nc4ccccc4s3)c2O[C@H]1CN(C)Cc1ccccc1,12.2,-17.2,x
C[C@@H]1CCCCO[C@H](CN(C)S(=O)(=O)c2ccc(F)cc2)[C@@H](C)CN([C@H](C)CO)C(=O)c2cc(NC(=O)Nc3ccc(C(F)(F)F)cc3)ccc2O1,63.6*,-36.2,0.1
COc1ccc(CCNC(=O)[C@@H]2c3ccccc3C(=O)N(Cc3ccccc3OC)[C@H]2c2ccc(CO)cc2)cc1,x,x,-0.2
Cc1cc(C(=O)Nc2cccc3c2O[C@H](CN(C)Cc2ccc(C(=O)Nc4ccccc4N)cc2)[C@@H](C)CN([C@@H](C)CO)C3=O)n(C)n1,46.3,-0.4,x
C[C@@H]1CN([C@@H](C)CO)C(=O)c2cc(NS(=O)(=O)c3ccccc3)ccc2O[C@H]1CN(C)Cc1ccc(C(F)(F)F)cc1,44.1,-18.0,x
COc1ccc(S(=O)(=O)N(C)C[C@@H]2Oc3ccc(NS(=O)(=O)c4ccc(Cl)cc4)cc3CC(=O)N([C@@H](C)CO)C[C@@H]2C)cc1,-38.0,2.6,0.7
COc1ccc(Br)c(/C=N/NC(=O)CCCCC(=O)NO)c1,x,x,-0.1
C[C@H](CO)N1C[C@H](C)[C@H](CN(C)Cc2ccc(Cl)c(Cl)c2)Oc2c(NC(=O)Nc3ccc4c(c3)OCO4)cccc2C1=O,81.9*,-22.8,x
Cc1ccc(S(=O)(=O)Nc2ccc3c(c2)C(=O)N([C@H](C)CO)C[C@@H](C)[C@H](CN(C)Cc2ccc(C(=O)O)cc2)O3)cc1,-25.3,4.7,x
COc1ccc(/C=N/NC(=O)CCCCC(=O)NO)cc1OC,-21.8,7.0,x
COc1ccc(NC(=O)Nc2ccc3c(c2)C(=O)N([C@@H](C)CO)C[C@@H](C)[C@H](CN(C)Cc2ccc(C(F)(F)F)cc2)OCCCC[C@@H](C)O3)cc1,x,x,0.8
C=CCOC(=O)[C@H]1[C@@H]2C(=O)O[C@@H](c3ccccc3)[C@@H](c3ccccc3)N2[C@@H](c2ccc(OCCOC(=O)[C@@H]3C[C@@H]4C(=O)N[C@@H](CC(C)C)C(=O)N4[C@@H]3c3cccc(OCCO)c3)cc2)[C@]12C(=O)Nc1ccc(I)cc12,x,x,0.5
C[C@H](CO)N1C[C@H](C)[C@@H](CN(C)Cc2ccc(C(=O)Nc3ccccc3N)cc2)Oc2ccc(NC(=O)Nc3ccc(F)cc3)cc2C1=O,26.3,-8.4,x
C[C@H](CO)N1C[C@H](C)[C@H](CN(C)Cc2ccc(C(=O)Nc3ccccc3N)cc2)Oc2ccc(N(C)C)cc2C1=O,38.7,39.9,-0.2
O=C(Cc1ccccc1)OC(C(=O)NCc1ccccc1)c1ccco1 (stereo not given),x,x,-0.8
O=C(N/N=C/c1ccc(Br)s1)c1ccccc1O,-14.6,-118.3,-8.9
C[C@H]1CN([C@@H](C)CO)C(=O)c2cccc(NC(=O)Nc3ccccc3)c2O[C@@H]1CN(C)Cc1ccc(C(=O)Nc2ccccc2N)cc1,73.6*,17.2,-0.8
Cc1ccc(S(=O)(=O)Nc2ccc3c(c2)C(=O)N([C@@H](C)CO)C[C@@H](C)[C@@H](CN(C)Cc2ccc(C(F)(F)F)cc2)O3)cc1,-7.2,x,0.1
CNC[C@@H]1Oc2ccc(NC(=O)CCN3CCOCC3)cc2C(=O)N([C@H](C)CO)C[C@H]1C,-21.9,7.4,0.6
C[C@H](CO)N1C[C@H](C)[C@H](CN(C)Cc2ccc(-c3ccccc3)cc2)Oc2c(NC(=O)C3CC3)cccc2C1=O,-13.2,-24.7,1.7
C[C@@H]1CCCCO[C@H](CN(C)C(=O)c2ccncc2)[C@@H](C)CN([C@H](C)CO)C(=O)c2cc(NC(=O)C3CCCCC3)ccc2O1,6.9,-2.6,x
SMILES,T cruzi HTS,INS-1E ATP HTS,A1 apoptosis 2
C[C@H](CO)N1C[C@H](C)[C@H](CN(C)C(=O)Nc2ccc(C(F)(F)F)cc2)Oc2c(NC(=O)c3nc4ccccc4s3)cccc2C1=O,63.3*,-41.3,x
C[C@@H]1CN([C@@H](C)CO)C(=O)c2cccc(NS(=O)(=O)c3ccc(F)cc3)c2O[C@@H]1CN(C)Cc1ccc(-c2ccccc2)cc1,65.9*,-67.5,0.0
C[C@@H]1CN([C@@H](C)CO)C(=O)c2cccc(NC(=O)c3cnccn3)c2O[C@H]1CN(C)Cc1ccc(C(F)(F)F)cc1,15.4,-1.3,-1.5
C[C@@H]1CN([C@@H](C)CO)C(=O)c2cc(NC(=O)Nc3ccc(C(F)(F)F)cc3)ccc2O[C@@H](C)CCCCO[C@H]1CN(C)C(=O)Nc1ccccc1,x,x,0.9
Cc1ccc(S(=O)(=O)N(C)C[C@H]2Oc3ccc(NS(=O)(=O)c4ccc(F)cc4)cc3CC(=O)N([C@H](C)CO)C[C@@H]2C)cc1,x,x,-0.8
C[C@@H]1CN([C@@H](C)CO)C(=O)Cc2cc(NC(=O)Cc3cn(C)c4ccccc34)ccc2O[C@@H]1CN(C)Cc1ccncc1,64.8*,-9.2,0.2
O=C(O)c1ccc(/C=N/NC(=O)c2ccccn2)cc1,-18.2,4.7,x
Cc1nc(S(=O)(=O)NC[C@@H]2CCCN(Cc3cccc(OCCO)c3)C2)cn1C,x,x,0.0
O=C(CCCCCCC(=O)Nc1ccccc1O)N/N=C/c1ccc(O)cc1Br,-3.2,6.6,0.0
CN(C)CCCOc1ccc(/C=N/NC(=O)CCCCCC(=O)NO)cc1,x,x,0.7
COc1ccc(S(=O)(=O)Nc2ccc3c(c2)CC(=O)N([C@H](C)CO)C[C@@H](C)[C@@H](CN(C)S(=O)(=O)c2ccc(OC)cc2)O3)cc1,67.0*,7.6,0.0
C[C@@H]1CN([C@H](C)CO)C(=O)Cc2cc(NC(=O)Nc3ccc(C(F)(F)F)cc3)ccc2O[C@@H]1CN(C)CC1CCCCC1,61.5*,-72.9,x
C[C@H]1CN([C@@H](C)CO)C(=O)Cc2cc(NC(=O)Nc3ccccc3)ccc2O[C@@H]1CN(C)Cc1ccc(C(=O)Nc2ccccc2N)cc1,x,x,-1.0
COc1cc(Br)c(/C=N/NC(=O)c2ccccc2O)cc1OC,-13.4,-41.4,0.2
COc1ccc(CN(C)C[C@@H]2Oc3c(NC(=O)c4ccncc4)cccc3C(=O)N([C@@H](C)CO)C[C@H]2C)cc1,78.5*,2.0,-1.5
COC(=O)[C@@]1(Cc2ccccc2N=[N+]=[N-])N=C(c2ccc(OCCCO)cc2)O[C@H]1c1ccccc1,x,x,-0.8
Cc1ccc(S(=O)(=O)Nc2ccc3c(c2)CC(=O)N([C@@H](C)CO)C[C@H](C)[C@@H](CN(C)S(=O)(=O)c2ccccc2)O3)cc1,-0.7,5.3,x

# Screening results as filed in PubChem BioAssay.
